Converted amounts (≈) assume the structure as drawn. The source made the active and inactive calls. The calls are words filed in the database; no cut-off is given here.
What was measured:
[1] = tested on: Neuro2a; assay: Inhibition of voltage-gated sodium channel in mouse Neuro2a cells at 20 ug/ml after 24 hrs by MTT assay; assay type: cell-based
[2] = tested on: Staphylococcus aureus; assay: Antibacterial activity against methicillin-resistant Staphylococcus aureus after 24 hrs by optical density method; assay type: functional
Summary of the method: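 MRSA grown on GYT medium for 24 h at 37 °C, then inoculated into GYT medium containing serial dilutions of compound and incubated 24 h at 37 °C. Growth read as optical density at 600 nm. MIC taken as the lowest concentration inhibiting bacterial growth.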

[3] = tested on: Neuro2a; assay: Activation of voltage-gated sodium channel in mouse Neuro2a cells at 20 ug/ml after 16 hrs by MTT assay; assay type: cell-based
Summary of the method: (§1)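 Neuro2a cells plated at 3.0×10^5 cells/mL in RPMI 1640 with 10% FBS and 1% pen/strep, 200 µL/well, recovered overnight (37 °C, 5% CO2). DMSO stocks (10 mg/mL) diluted in serum-free RPMI to a final 20 µg/mL. Bottom half of plate got 5 mM ouabain plus 150 µM veratridine in PBS/5 mM HCl; top half PBS/HCl only for general toxicity. Brevetoxin-2 positive control. MTT after ~16 h, read at 570/630 nm.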

[4] = tested on: NCI-H460; assay: Cytotoxicity against human H460 cells after 48 hrs by MTT assay; assay type: functional, cell-based
Summary of the method: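 H-460 cells at 3.33×10^4 cells/mL in RPMI 1640 with FBS and 1% pen/strep, 180 µL/well, recovered overnight (37 °C, 5% CO2). DMSO stocks (10 mg/mL) diluted in serum-free RPMI to final 30 or 3 µg/mL; serum-free medium as negative control. ~48 h incubation, then MTT, absorbance read at 570 and 630 nm.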

[5] = Activation of voltage-gated sodium channel in mouse Neuro2a cells after 16 hrs by MTT assay; assay type: cell-based; settings: N2a; summary of the method: as §1
[6] = tested on: Artemia salina; assay: Toxicity in Artemia salina after 24 hrs; assay type: organism-based
Summary of the method: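 Artemia salina eggs hatched over 24 h; about 20 nauplii in ~0.5 mL seawater added per well holding sample in 50 µL EtOH plus 4.5 mL artificial seawater. Final concentrations 1, 5 and 25 ppm, controls and samples in triplicate. Live and dead counted after 24 h at 28 °C.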

Compound	inhibition [1]	Activity [2]	Activity [3]	Activity [4]	IC50 [5] [µg/mL]	IC50 ([4]; NCI-H460, 48 h) [µg/mL]	Activity ([6]; artemia salina, in vivo, 24 h)	MIC [2] [µg/mL]	IC50 [6] [ppm]
O=S(=O)(O)Oc1ccc(Oc2c(Br)cc(Oc3ccc(O)c(Br)c3)cc2Oc2ccc(Br)cc2Br)c(Br)c1Oc1ccc(Br)cc1Br	inactive	inactive	inactive	inactive					
O=S(=O)(O)Oc1ccc(Oc2cc(Br)c(Oc3ccc(O)c(Oc4ccc(Br)cc4Br)c3Br)c(Oc3ccc(Br)cc3Br)c2)cc1Br	inactive	inactive	inactive	inactive					
Oc1ccc(Oc2cc(Br)c(Oc3ccc(O)c(Oc4ccc(Br)cc4Br)c3Br)c(Oc3ccc(Br)cc3Br)c2)cc1Br [CROSSBYANOL A]	inactive	inactive			20 (≈ 19.4 µM)	30 (≈ 29.1 µM)	Non-toxic		
O=S(=O)(O)Oc1ccc(Oc2cc(Br)c(Oc3ccc(OS(=O)(=O)O)c(Oc4ccc(Br)cc4Br)c3Br)c(Oc3ccc(Br)cc3Br)c2)cc1Br [CROSSBYANOL B]	inactive		inactive	inactive				2 (≈ 1.68 µM)	2.8
